Results as given in ChEMBL document CHEMBL1128383, “Potent, orally active, competitive N-methyl-D-aspartate (NMDA) receptor antagonists are substrates for a neutral amino acid uptake system in Chinese hamster ovary cells” (J Med Chem, 1995).
Blank lines part the entries; values can stand above or below the molecule they belong to.

Key:
[1] = target: Glutamate NMDA receptor; test: (§1) Inhibition of NMDA receptor binding affinity in rat brain synaptosomal membrane using [3H]glutamate as radioligand; type: cell membranes
Method in brief: (§2)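 Displacement of radioligand ([3H]glutamate, [3H]glycine or [3H]CGP 39653) from rat cortex synaptosomal membranes. IC50 values are means of at least two experiments, each run in triplicate.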

[2] = target: Glutamate NMDA receptor; test: (§3) Inhibition of receptor binding affinity in rat brain synaptosomal membrane was determined by [3H]-CGP- 39653 as radioligand; type: cell membranes; method in brief: as §2
[3] = target: T1, Glutamate NMDA receptor (Rattus norvegicus) (UniProt P35439+Q00959+Q00960+Q00961+Q62645+Q8VHN2+Q9R1M7); test: Inhibition of NMDA receptor binding in rat brain synaptosomal membrane using [3H]glutamate as radioligand; type: cell membranes; conditions: concentration not given here; method in brief: as §2
[4] = target: T1, Glutamate NMDA receptor (Rattus norvegicus); test: Inhibition of NMDA receptor binding affinity in rat brain synaptosomal membrane by using [3H]glycine as radioligand; type: cell membranes; conditions: concentration not given here; method in brief: as §2
[5] = target: T1, Glutamate NMDA receptor (Rattus norvegicus); test: as §3; type: cell membranes; conditions: concentration not given here; method in brief: as §2
[6] = target: T1, Glutamate NMDA receptor (Rattus norvegicus); test: (§4) Inhibition of NMDA receptor binding affinity in rat brain synaptosomal membrane using [3H]glycine as radioligand; type: cell membranes; conditions: concentration not given here; method in brief: as §2
[7] = target: T1, Glutamate NMDA receptor (Rattus norvegicus); test: as §1; type: cell membranes; conditions: concentration not given here; method in brief: as §2
[8] = system: Mus musculus; test: Maximal electroshock (MES) results in mice by iv administration of 0.3 mg/kg expressed as number of animals ataxia by total 5 animals tested after 2 hr was reported; type: functional
Method in brief: (§5)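 Adult male CF-1 mice (18–24 g) dosed iv, mg/kg. At 15 min, 1 h and 2 h after dosing, a 60 Hz sinusoidal current (50 mA base to peak, 0.2 s) is applied through corneal electrodes smeared with electrolyte jelly. Protection means no tonic hindlimb extension. Ataxia is scored by inverted screen. Data are expressed as animals affected per animals tested, 5 per group.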

[9] = system: Mus musculus; test: Maximal electroshock (MES) results in mice by iv administration of 1 mg/kg expressed as number of animals protected by total 5 animals tested after 15 min was reported; type: functional; method in brief: as §5
[10] = system: Mus musculus; test: Maximal electroshock (MES) results in mice by iv administration of 1 mg/kg expressed as number of animals protected by total 5 animals tested after 1 hr was reported; type: functional; method in brief: as §5
[11] = system: Mus musculus; test: Maximal electroshock (MES) results in mice by iv administration of 0.3 mg/kg expressed as number of animals protected by total 5 animals tested after 1 hr was reported; type: functional; method in brief: as §5
[12] = system: Mus musculus; test: Maximal electroshock (MES) results in mice by iv administration of 1 mg/kg expressed as number of animals protected by total 5 animals tested after 2 hr was reported; type: functional; method in brief: as §5
[13] = system: Mus musculus; test: Maximal electroshock (MES) results in mice by iv administration of 0.3 mg/kg expressed as number of animals protected by total 5 animals tested after 2 hr was reported; type: functional; method in brief: as §5
[14] = system: Mus musculus; test: Maximal electroshock (MES) results in mice by iv administration of 0.3 mg/kg expressed as number of animals ataxia by number of animals tested after 1 hr was reported; type: functional; method in brief: as §5
[15] = system: Mus musculus; test: Maximal electroshock (MES) results in mice by iv administration of 1 mg/kg expressed as number of animals ataxia by total 5 animals tested after 2 hr was reported; type: functional; method in brief: as §5
[16] = system: Mus musculus; test: Maximal electroshock (MES) results in mice by iv administration of 0.3 mg/kg expressed as number of animals ataxia by total 5 animals tested after 15 min was reported; type: functional; method in brief: as §5
[17] = system: Mus musculus; test: Maximal electroshock (MES) results in mice by iv administration of 1 mg/kg expressed as number of animals ataxia by total 5 animals tested after 1 hr was reported; type: functional; method in brief: as §5
[18] = system: Mus musculus; test: Maximal electroshock (MES) results in mice by iv administration of 0.3 mg/kg expressed as number of animals protected by total 5 animals tested after 15 min was reported; type: functional; method in brief: as §5
[19] = system: Mus musculus; test: Maximal electroshock (MES) results in mice by iv administration of 1 mg/kg expressed as number of animals ataxia by total 5 animals tested after 15 min was reported; type: functional; method in brief: as §5
[20] = target: Glutamate NMDA receptor; test: as §4; type: cell membranes; method in brief: as §2
[21] = system: Mus musculus; test: Maximal electroshock results in mice by iv administration of 3 mg/kg expressed as 50% effective dose; type: functional
[22] = target: Glutamate NMDA receptor; test: Inhibition of receptor binding affinity in […] measured using LDH release
Method in brief: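 Neuronal cell-culture excitotoxicity assay. Cell death is induced by a 5 min application of 100 μM NMDA and read out as lactate dehydrogenase release. The value is the compound concentration needed to prevent cell death.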

[23] = organism: Mus musculus; test: Potent oral activity in MES mice.; type: functional
[24] = Therapeutic index(TI) expressed as ratio of ataxia ED50 to the MES ED50 was determined; conditions: read-out: TI

SMILES: N[C@H](Cc1cc(CP(=O)(O)O)cc(-c2ccc3ccccc3c2)c1)C(=O)O
IC50 [1]: 650 nM
IC50 [2]: 590 nM

SMILES: N[C@@H](Cc1cc(CP(=O)(O)O)cc(-c2ccc3ccccc3c2)c1)C(=O)O
Ataxia [8]: 0
Protected [9]: 1
Protected [10]: 5
Protected [11]: 0
IC50 [1]: 14 nM
Protected [12]: 5
Protected [13]: 2
Ataxia [14]: 0
Ataxia [15]: 0
Ataxia [16]: 0
Ataxia [17]: 1
Protected [18]: 1
Ataxia [19]: 0
IC50 [2]: 12 nM

SMILES: N[C@@H](Cc1cc(CP(=O)(O)O)cc(-c2cccc3ccccc23)c1)C(=O)O
IC50 [20]: 65400 nM
IC50 [1]: 15 nM
ED50 [21]: 0.53 mg/kg
IC50 [22]: 50 nM
ED50 [23]: 5 mg/kg
selectivity ratio [24]: 2.28
IC50 [2]: 6 nM

Further lines, results first:

inhibition [3]: 80%
inhibition [4]: 100%
inhibition [5]: 86%
SMILES: O=P(O)(O)Cc1cc(CP(=O)(O)O)cc(-c2ccccc2)c1

inhibition [6]: 81%
inhibition [7]: 90%
inhibition [5]: 100%
SMILES: N[C@H](Cc1cccc(-c2ccccc2)c1)C(=O)O
